Source: BindingDB's records for doi:10.1016/j.bmcl.2007.03.101 (Eli Lilly, 2007)

Target: T1, 5-hydroxytryptamine receptor 1A (Homo sapiens, UniProt P08908)
T1 sequence (P08908 whole entry): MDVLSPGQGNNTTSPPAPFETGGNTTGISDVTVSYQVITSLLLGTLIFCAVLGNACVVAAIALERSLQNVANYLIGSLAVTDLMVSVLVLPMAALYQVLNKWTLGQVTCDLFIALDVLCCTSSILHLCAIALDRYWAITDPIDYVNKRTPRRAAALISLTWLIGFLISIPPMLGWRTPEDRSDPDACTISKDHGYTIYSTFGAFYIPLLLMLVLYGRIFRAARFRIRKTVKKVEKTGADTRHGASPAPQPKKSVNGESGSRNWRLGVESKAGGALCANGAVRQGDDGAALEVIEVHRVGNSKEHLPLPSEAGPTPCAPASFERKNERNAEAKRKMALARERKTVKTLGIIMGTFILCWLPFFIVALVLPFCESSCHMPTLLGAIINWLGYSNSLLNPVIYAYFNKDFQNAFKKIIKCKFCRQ
Test: Displacement of [3H]8-OH-DPAT from human 5HT1A expressed in LM(tk-) cells
Summary of the method: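 Human 5-HT1A was cloned into L-M(tk-) cells, and membrane homogenates were prepared. Binding used [3H]-8-OH-DPAT as radioligand. Ki (nM) is the mean of runs in triplicate.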

- Ki: 13 nM
SMILES: C[C@H]1CN(c2cccc3cc(F)ccc23)CCN1CC[C@H]1OCC2=CC(C(N)=O)=CCC21 (stereo partly drawn) [(1R)-1-(2-((S)-4-(6-fluoronaphthalen-1-yl)-2-methylpiperazin-1-yl)ethyl)-1,3,7,7a-tetrahydroisobenzofuran-5-carboxamide]
